Reference: ChEMBL document CHEMBL3739368, “Versixanthones A-F, Cytotoxic Xanthone-Chromanone Dimers from the Marine-Derived Fungus Aspergillus versicolor HDN1009” (J Nat Prod, 2015)
Structures can show the parent of a compound that is named as a salt. Activity calls are given as the source filed them. The calls are words filed in the database; no cut-off is given here.

Legend:
[1] = Cytotoxicity against human HCT116 cells after 72 hrs by MTT assay; format: functional, cell-based; details: HCT-116, 72 h
[2] = Cytotoxicity against human HL60 cells after 72 hrs by MTT assay; format: functional, cell-based; details: HL-60, 72 h
A549 = experiment: Cytotoxicity against human A549 cells after 72 hrs by MTT assay; format: functional, cell-based; details: A549, 72 h
K562 = experiment: Cytotoxicity against human K562 cells after 72 hrs by MTT assay; format: functional, cell-based; details: K562, 72 h
[3] = Chemical stability of the compound in deuterated DMSO by NMR spectroscopic analysis; format: physicochemical
NCI-H1975 = experiment: Cytotoxicity against human NCI-H1975 cells after 72 hrs by MTT assay; format: functional, cell-based; details: NCI-H1975, 72 h
[4] = Cytotoxicity against human HO8910 cells after 72 hrs by MTT assay; format: functional, cell-based; details: HO-8910, 72 h
[5] = Cytotoxicity against human MGC803 cells after 72 hrs by MTT assay; format: functional, cell-based; details: MGC-803, 72 h
[6] = target: T1, DNA topoisomerase 1 (Homo sapiens) (UniProt P11387); experiment: Inhibition of topoisomerase 1 (unknown origin) assessed as decrease in PBR322 DNA relaxation at 5 to 40 uM after 30 mins by ethidium bromide staining-based agarose gel electrophoresis
T1 sequence (whole entry): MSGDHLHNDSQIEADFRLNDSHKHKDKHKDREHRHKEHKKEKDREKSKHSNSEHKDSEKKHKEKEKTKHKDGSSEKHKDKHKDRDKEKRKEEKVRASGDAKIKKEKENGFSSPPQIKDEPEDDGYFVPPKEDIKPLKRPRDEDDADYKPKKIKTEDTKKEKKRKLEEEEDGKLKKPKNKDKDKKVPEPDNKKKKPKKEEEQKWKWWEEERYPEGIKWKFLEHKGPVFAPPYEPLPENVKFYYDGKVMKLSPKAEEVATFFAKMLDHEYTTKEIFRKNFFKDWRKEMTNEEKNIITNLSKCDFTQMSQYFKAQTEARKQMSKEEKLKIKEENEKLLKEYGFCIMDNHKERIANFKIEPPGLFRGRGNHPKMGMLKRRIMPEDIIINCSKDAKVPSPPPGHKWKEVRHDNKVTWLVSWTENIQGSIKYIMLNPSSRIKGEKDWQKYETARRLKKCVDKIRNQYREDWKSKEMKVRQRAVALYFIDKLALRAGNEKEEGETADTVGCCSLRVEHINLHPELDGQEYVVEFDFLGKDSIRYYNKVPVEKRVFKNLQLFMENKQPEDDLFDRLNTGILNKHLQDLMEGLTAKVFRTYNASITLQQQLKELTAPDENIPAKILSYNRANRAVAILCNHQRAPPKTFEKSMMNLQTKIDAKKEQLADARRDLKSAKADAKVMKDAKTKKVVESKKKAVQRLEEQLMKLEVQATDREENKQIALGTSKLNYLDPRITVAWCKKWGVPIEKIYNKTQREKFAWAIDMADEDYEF
Procedure, shortened: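 Supercoiled pBR322 plasmid DNA served as substrate. Samples were resolved on 1% agarose gels and stained with ethidium bromide. Supercoiled and relaxed DNA bands were marked on the gel.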

| Stability [3] | inhibition [6] | Compound | IC50 [1] [µM] | IC50 [2] [µM] | IC50 (A549) [µM] | IC50 (K562) [µM] | IC50 (NCI-H1975) [µM] | IC50 [4] [µM] | IC50 [5] [µM] |
| --- | --- | --- | --- | --- | --- | --- | --- | --- | --- |
| Unstable |  | COC(=O)[C@@]12Oc3ccc(-c4ccc(O)c5c4O[C@](C(=O)OC)([C@@H]4OC(=O)C[C@@H]4C)CC5=O)c(O)c3C(=O)C1=C(O)C[C@H](C)[C@H]2O | > 50 | 7.8 | > 50 | 18.2 | 25.6 | > 50 |  |
| Unstable |  | COC(=O)[C@@]12Oc3c(-c4ccc5c(c4O)C(=O)C[C@@](C(=O)OC)([C@@H]4OC(=O)C[C@@H]4C)O5)ccc(O)c3C(=O)C1=C(O)C[C@H](C)[C@H]2O |  | 2.6 | > 50 | 7.1 | 11.2 | 10.1 | > 50 |
|  |  | COc1cccc2c1C(=O)c1c(O)c3c(c(O)c1C2=O)C[C@@](O)(C(=O)CO)C[C@@H]3O[C@H]1C[C@H](N)[C@H](O)[C@H](C)O1 [DOXORUBICIN HYDROCHLORIDE] | 0.2 |  |  |  | 0.8 |  | 0.2 |
|  |  | COC(=O)[C@@]12Oc3ccc(-c4ccc5c(c4O)C(=O)C4=C(O)C[C@H](C)[C@@H](O)[C@]4(C(=O)OC)O5)c(O)c3C(=O)C1=C(O)C[C@H](C)[C@H]2O | 0.9 | 1 | 2.1 | 2 |  | 1.5 | 1.5 |
| Unstable | Active | COC(=O)C[C@H](C)[C@@H](O)[C@]1(C(=O)OC)CC(=O)c2c(ccc(-c3ccc(O)c4c3O[C@]3(C(=O)OC)C(=C(O)C[C@H](C)[C@H]3O)C4=O)c2O)O1 |  | 1.6 |  | 11.1 | 2.7 | 2 | 2.2 |
| Unstable |  | COC(=O)C[C@H](C)[C@@H](O)[C@]1(C(=O)OC)CC(=O)c2c(ccc(-c3ccc4c(c3O)C(=O)C3=C(O)C[C@H](C)[C@@H](O)[C@]3(C(=O)OC)O4)c2O)O1 | 0.7 | 2.7 | 10.6 | 6.7 |  | 20.8 |  |
| Unstable |  | COC(=O)[C@@]12Oc3c(-c4ccc(O)c5c4O[C@](C(=O)OC)([C@@H]4OC(=O)C[C@@H]4C)CC5=O)ccc(O)c3C(=O)C1=C(O)C[C@H](C)[C@H]2O |  | 9.9 | > 50 |  | > 50 | > 50 | 21.6 |
| Unstable |  | COC(=O)[C@@]12Oc3ccc(-c4ccc5c(c4O)C(=O)C[C@@](C(=O)OC)([C@@H]4OC(=O)C[C@@H]4C)O5)c(O)c3C(=O)C1=C(O)C[C@H](C)[C@H]2O | 6.1 | 3.1 | 12.7 | 9.1 | > 50 | 13.9 | 9.8 |
